Results from ChEMBL document CHEMBL4219118, “Cathepsin B inhibitors: Further exploration of the nitroxoline core” (Bioorg Med Chem Lett, 2018).
pKi: −log10 of the molar value. Active and inactive are the calls of the source. The calls are words filed in the database; no cut-off is given here.

Experiments:
Cathepsin B [1] = target: T1, Cathepsin B (Homo sapiens, UniProt P07858); test: Mixed inhibition of recombinant human cathepsin B exopeptidase activity assessed as inhibitory constant for enzyme-substrate-inhibitor complex using Abz-Gly-Ile-Val-Arg-Ala-Lys(Dnp)-OH as substrate in presence of pH 5 acetate buffer by fluorescence assay
Cathepsin B [2] = target: T1, Cathepsin B; test: Mixed inhibition of recombinant human cathepsin B exopeptidase activity assessed as inhibitory constant for enzyme-inhibitor complex using Abz-Gly-Ile-Val-Arg-Ala-Lys(Dnp)-OH as substrate in presence of pH 5 acetate buffer by fluorescence assay
Cathepsin B [3] = target: T1, Cathepsin B; test: Non-competitive inhibition of recombinant human cathepsin B endopeptidase activity assessed as inhibitory constant for enzyme-substrate-inhibitor complex using Z-Arg-Arg-AMC as substrate in presence of pH 6 phosphate buffer by fluorescence assay
Cathepsin B [4] = target: T1, Cathepsin B; test: Non-competitive inhibition of recombinant human cathepsin B endopeptidase activity assessed as inhibitory constant for enzyme-inhibitor complex using Z-Arg-Arg-AMC as substrate in presence of pH 6 phosphate buffer by fluorescence assay
Cathepsin B [5] = target: T1, Cathepsin B; test: Mixed inhibition of recombinant human cathepsin B endopeptidase activity assessed as inhibitory constant for enzyme-inhibitor complex using Z-Arg-Arg-AMC as substrate in presence of pH 6 phosphate buffer by fluorescence assay
Cathepsin B [6] = target: T1, Cathepsin B; test: Inhibition of cathepsin B in human MCF-10A neoT cells assessed as proteolysis of extracellular membrane by measuring decrease in extracellular degradation of DQ-collagen 4 at 5 uM incubated for 6 hrs measured for 2 hrs by fluorescence based spectrofluorimetric assay relative to control; assay type: cell-based
In short: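 MCF-10A neoT cells (5 × 10⁴) incubated with DQ-collagen IV in the presence of compound or DMSO. Extracellular degradation product read by spectrofluorimetry. Mean of n = 3, six replicates per experiment.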

Cathepsin B [7] = target: T1, Cathepsin B; test: Inhibition of cathepsin B in human MCF-10A neoT cells assessed as proteolysis of extracellular membrane by measuring decrease in intracellular degradation of DQ-collagen 4 at 50 uM incubated for 2 hrs followed by DQ-collagen addition measured for 2 hrs by propidium iodide staining based flow cytometry relative to control; assay type: cell-based
In short: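 MCF-10A neoT cells (6 × 10⁴) treated with compound or DMSO. Intracellular DQ-collagen IV degradation measured by flow cytometry, with unlabeled cells as background. Reduction expressed versus DMSO. Mean of n = 3, run in duplicate.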

Cathepsin B [8] = target: T1, Cathepsin B; test: Competitive inhibition of recombinant human cathepsin B endopeptidase activity assessed as inhibitory constant for enzyme-inhibitor complex using Z-Arg-Arg-AMC as substrate in presence of pH 4.5 acetate buffer by fluorescence assay; conditions: read-out: Ki
In short: (§1)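 Recombinant cathepsin B endopeptidase activity assayed with the small substrate Z-Arg-Arg-AMC at pH 4.5. Acidic conditions chosen to shift the enzyme toward the closed (exopeptidase) conformation. Ki reported.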

U-87 MG = test: Cytotoxicity against human U87MG cells assessed as decrease in cell viability after 72 hrs by MTS assay; assay type: cell-based; conditions: u-87mg atcc
Cathepsin B [9] = target: T1, Cathepsin B; test: Mixed inhibition of recombinant human cathepsin B endopeptidase activity assessed as inhibitory constant for enzyme-substrate-inhibitor complex using Z-Arg-Arg-AMC as substrate in presence of pH 6 phosphate buffer by fluorescence assay
MCF-10A-neoT [10] = test: Cytotoxicity against human MCF10AneoT cells assessed as decrease in cell viability after 72 hrs by MTS assay; assay type: cell-based
Cathepsin B [11] = target: T1, Cathepsin B; test: Inhibition of recombinant human cathepsin B endopeptidase activity assessed as inhibitory constant for enzyme-inhibitor complex using Z-Arg-Arg-AMC as substrate in presence of pH 4.5 acetate buffer by fluorescence assay; in short: as §1
Cathepsin B [12] = target: T1, Cathepsin B; test: Uncompetitive inhibition of recombinant human cathepsin B endopeptidase activity assessed as inhibitory constant for enzyme-substrate-inhibitor complex using Z-Arg-Arg-AMC as substrate in presence of pH 6 phosphate buffer by fluorescence assay
Cathepsin B [13] = target: T1, Cathepsin B; test: Uncompetitive inhibition of recombinant human cathepsin B exopeptidase activity assessed as inhibitory constant for enzyme-substrate-inhibitor complex using Abz-Gly-Ile-Val-Arg-Ala-Lys(Dnp)-OH as substrate in presence of pH 5 acetate buffer by fluorescence assay
Cathepsin B [14] = target: T1, Cathepsin B; test: Inhibition of recombinant human cathepsin B endopeptidase activity assessed as inhibitory constant for enzyme-substrate-inhibitor complex using Z-Arg-Arg-AMC as substrate in presence of pH 6 phosphate buffer by fluorescence assay
Cathepsin B [15] = target: T1, Cathepsin B; test: Non-competitive inhibition of recombinant human cathepsin B exopeptidase activity assessed as inhibitory constant for enzyme-substrate-inhibitor complex using Abz-Gly-Ile-Val-Arg-Ala-Lys(Dnp)-OH as substrate in presence of pH 5 acetate buffer by fluorescence assay
Cathepsin B [16] = target: T1, Cathepsin B; test: Non-competitive inhibition of recombinant human cathepsin B exopeptidase activity assessed as inhibitory constant for enzyme-inhibitor complex using Abz-Gly-Ile-Val-Arg-Ala-Lys(Dnp)-OH as substrate in presence of pH 5 acetate buffer by fluorescence assay
MCF-10A-neoT [17] = test: Antiinvasive activity against human MCF10AneoT cells at 5 uM incubated for 1 hr measured every 15 mins for 72 hrs by real time xCELLigence assay relative to control; assay type: functional
In short: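 MCF-10A neoT cells (3 × 10⁴) seeded on Matrigel-coated (1 mg/mL) upper compartments of CIM-plates. Compound or DMSO (0.05%) added to growth medium in both upper and lower compartments. Invasion followed by impedance (cell index) for 72 h. Slopes (1/h) between 4 and 14 h converted to percentage invasion versus DMSO. Means of n = 2, each run in triplicate.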

pKi (Cathepsin B [1])	pKi (Cathepsin B [2])	pKi (Cathepsin B [5])	pKi (Cathepsin B [9])	pKi (Cathepsin B [15])	pKi (Cathepsin B [16])	SMILES	also measured
4.66	3.93					COCCCOc1cc(-c2ccc([N+](=O)[O-])c3cccnc23)ccc1OC	pKi (Cathepsin B [3]): 3.49; pKi (Cathepsin B [4]): 3.49
4.49	3.73	3.74	4.19			N#CCN(Cc1ccccc1)C(=O)c1cc([N+](=O)[O-])c2cccnc2c1O	inhibition (Cathepsin B [6]): 60%; inhibition (Cathepsin B [7]): < 10%; pKi (Cathepsin B [8]): 3.88; Activity (U-87 MG): Non-Toxic; Activity (MCF-10A-neoT [10]): Non-Toxic
						CC(=O)c1ccc(-c2occc2-c2ccc([N+](=O)[O-])c3cccnc23)cc1	Ki (Cathepsin B [11]): Not Active; pKi (Cathepsin B [12]): 4.34; pKi (Cathepsin B [13]): 4.96; Ki (Cathepsin B [14]): Not Active
						CC(=O)c1ccc(-c2cc(-c3ccc([N+](=O)[O-])c4cccnc34)c(-c3ccc(C(C)=O)cc3)o2)cc1	Ki (Cathepsin B [11]): Not Active; pKi (Cathepsin B [12]): 4.41; pKi (Cathepsin B [13]): 4.89; Ki (Cathepsin B [14]): Not Active
		3.51	3.77	3.44	3.44	O=C(c1cc([N+](=O)[O-])c2cccnc2c1O)N1CCCCC1	
4.74	3.81					N#CCN(Cc1ccccc1)C(=O)c1ccc2c([N+](=O)[O-])ccc(O)c2n1	pKi (Cathepsin B [12]): 4.47
		3.84	4.03	3.79	3.79	CC1CCN(C(=O)c2cc([N+](=O)[O-])c3cccnc3c2O)CC1	
		3.74	3.94	3.72	3.72	N#CCNC(=O)c1ccc2c([N+](=O)[O-])ccc(O)c2n1	
		3.80	4.18	3.81	3.81	N#CC1(NC(=O)c2ccc3c([N+](=O)[O-])ccc(O)c3n2)CC1	
		3.99	3.58	3.69	3.69	CN(CC#N)C(=O)c1ccc2c([N+](=O)[O-])ccc(O)c2n1	
3.96	3.59	3.47	3.91			CN(CC#N)C(=O)c1ccc2c([N+](=O)[O-])cc([N+](=O)[O-])c(O)c2n1	
						CCCNC(=O)[C@H]1O[C@@H]1C(=O)N[C@H](C(=O)N1CCC[C@H]1C(=O)O)[C@@H](C)CC	inhibition (Cathepsin B [7]): inactive; Activity (MCF-10A-neoT [17]): 40%
4.47	3.70					N#CCNC(=O)c1ccc2c([N+](=O)[O-])cc([N+](=O)[O-])c(O)c2n1	pKi (Cathepsin B [8]): 4.54; pKi (Cathepsin B [3]): 3.80; pKi (Cathepsin B [4]): 3.80
		3.85	4.17	3.67	3.67	N#Cc1ccc2c([N+](=O)[O-])ccc(O)c2n1	pKi (Cathepsin B [8]): 3.91
4.46	3.81					N#CCN(Cc1ccccc1)C(=O)c1ccc2c([N+](=O)[O-])cc([N+](=O)[O-])c(O)c2n1	pKi (Cathepsin B [12]): 5.05; inhibition (Cathepsin B [6]): Active; inhibition (Cathepsin B [7]): inactive; pKi (Cathepsin B [8]): 3.79; Activity (U-87 MG): Non-Toxic; Activity (MCF-10A-neoT [10]): Non-Toxic
		3.70	4.39	3.74	3.74	COCCN(CC1CCN(Cc2nc3ccccc3s2)CC1)C(=O)c1cc([N+](=O)[O-])c2cccnc2c1O	
						CCCNC(=O)[C@H]1O[C@@H]1C(=O)N[C@H](C(=O)N1CCC[C@H]1C(=O)OC)[C@@H](C)CC	inhibition (Cathepsin B [7]): Active
				3.72	3.72	N#Cc1ccc2c([N+](=O)[O-])cc([N+](=O)[O-])c(O)c2n1	pKi (Cathepsin B [12]): 4.41
